Only some compounds are listed: those with a hit (about 3% of all), similar ones and a draw of the others.
T cruzi repl: inhibitors of intracellular T. cruzi growth, primary screen, luminescence, NIH3T3 host cells | T. cruzi beta-gal in NIH3T3, 90 h | inhibition, % (concentration not given with the values) | actives 1.4% (n = 300,000);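 active means mean inhibition across valid replicates above about 55%, limit read from the data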;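 further: signal also drops with host cell toxicity which is not excluded here; 0% = plate median of DMSO wells and 100% = zero luminescence signal; higher percent means less beta-gal luminescence so fewer parasites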
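Assay system: NIH/3T3 fibroblasts plus reporter T. cruzi. Amount: NIH/3T3 cells, 5,000 per well. Buffer or medium: DMEM, 2% fetal bovine serum. Doses: compound pinned at 50 nL/well, DMSO. Schedule: ≥90 h infection period, 3 h prior cell attachment. Signal: luminescent β-galactosidase signal after 60 min lysis. Read-out: parasite load inhibition, %.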
AI-2 QS modul: Vibrio harveyi AI-2 quorum sensing modulators, primary screen, JMH597 strain, luminescence/OD600 ratio | activity change, % at 7.5 µM | actives 0.4% (n = 300,000) | Vibrio harveyi JMH597 AI-2 luminescence/OD600 ratio, 9 h; active compounds read low; strain lacks LuxN and CqsS sensors; 0 = neutral-control median; in the data active means activity change below about -75%, passing the limit was not always enough;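 further: luminescence divided by OD600 gain over 9 h not by final OD600 alone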
HIF act: HIF pathway transcriptional activators, primary screen, cell-based, U2OS HRE-luciferase, luminescence; activation, % at 7.5 µM (by protocol); U2OS HRE-luciferase reporter; normalized: DMSO 0%, desferrioxamine 100%; actives 0.32% (n = 300,000);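 active means mean activation of at least 10% of the iron chelator positive control signal, with at least half of replicates also reaching 10%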
NRP1-CendR mod: modulators of CendR peptide binding to NRP-1, primary screen, biochemical, fluorescence polarization, uHTS; actives 0.85% (n = 360,000); FAM-RPARPAR peptide binding to NRP-1; inhibition, % at 25 µM; Neuropilin-1 (Homo sapiens), O14786;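 active means inhibition or corrected inhibition above about 18%, plus a signal ratio from 0.5 to 1.5, limit read from the data, passing the limit was not always enough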
Target sequence (O14786 whole entry, looked up): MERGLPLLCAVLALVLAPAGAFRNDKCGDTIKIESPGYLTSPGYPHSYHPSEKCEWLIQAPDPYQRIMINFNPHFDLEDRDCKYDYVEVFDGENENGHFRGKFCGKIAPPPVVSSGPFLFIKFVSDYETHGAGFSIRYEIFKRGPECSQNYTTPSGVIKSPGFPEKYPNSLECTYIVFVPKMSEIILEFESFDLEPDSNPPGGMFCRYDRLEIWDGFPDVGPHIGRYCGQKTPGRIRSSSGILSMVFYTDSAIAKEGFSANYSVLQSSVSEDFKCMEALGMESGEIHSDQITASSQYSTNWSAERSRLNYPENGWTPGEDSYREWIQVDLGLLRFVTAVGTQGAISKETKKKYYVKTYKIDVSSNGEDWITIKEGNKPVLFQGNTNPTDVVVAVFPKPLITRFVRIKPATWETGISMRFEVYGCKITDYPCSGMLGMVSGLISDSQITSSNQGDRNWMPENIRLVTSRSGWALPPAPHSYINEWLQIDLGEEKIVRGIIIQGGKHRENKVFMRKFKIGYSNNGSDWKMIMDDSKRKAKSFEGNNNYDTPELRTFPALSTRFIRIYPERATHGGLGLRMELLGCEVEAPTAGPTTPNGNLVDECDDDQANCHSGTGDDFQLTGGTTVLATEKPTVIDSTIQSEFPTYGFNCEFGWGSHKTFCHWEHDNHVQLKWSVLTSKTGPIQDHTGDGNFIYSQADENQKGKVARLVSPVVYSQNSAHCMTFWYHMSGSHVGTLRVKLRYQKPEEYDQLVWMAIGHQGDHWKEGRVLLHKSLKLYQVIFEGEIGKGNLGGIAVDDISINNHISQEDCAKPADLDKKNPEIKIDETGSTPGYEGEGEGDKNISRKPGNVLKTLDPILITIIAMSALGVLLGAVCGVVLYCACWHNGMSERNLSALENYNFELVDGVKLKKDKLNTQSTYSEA
V-ATPase pH: regulators of yeast V-ATPase proton pumping, primary screen, pHLuorin cytosolic pH fluorescence; response, % at 10 µM; S. cerevisiae; AID 504577, 2011; actives 0.37% (n = 350,000); in the data active means response mostly above about 7.3%, no sharp cut-off; inactive means mostly below about 5.4%; further: actives read high
Yeast superoxide: reduction of superoxide in aged yeast, primary screen, HTS; superoxide response (% of plate mean), % at 10 µM; actives 0.18% (n = 330,000); AID 2690, 2010; S. cerevisiae aged cells, superoxide DHE fluorescence; active compounds read low;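 active means superoxide response under a set limit, about three screen SD below normal, cut at about 65% in these data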;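 further: yeast aged for seven days with compound at 30 °C before DHE staining; 100% = average MFI of all compound-treated wells on the plate with controls excluded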
VATPase regulator: yeast V-ATPase proton pumping modulators, confirmation, S. cerevisiae, pH-sensitive GFP, second cherry-pick; shares compounds with V-ATPase pH; S. cerevisiae pHLuorin cytosolic pH, V-ATPase proton transport; response, % at 10 µM; actives 2% (n = 980); AID 602197, 2012; in the data active means response above about 24%;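 further: plate controls were vehicle wells for no effect and positive control wells for full effect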
Active calls of the source: *; · = not tested or not shown.

SMILES | T cruzi repl | AI-2 QS modul | HIF act | NRP1-CendR mod | V-ATPase pH | Yeast superoxide | VATPase regulator
COc1ccc(-c2cc(C(=O)NCCCn3ccnc3)no2)cc1OC | -8.7 | 9.2 | -0.5 | -2.8 | 11.8* | 100.0 | -0.8
Cc1cc(=O)c(C(=O)O)nn1-c1ccc(Cl)cc1 | -6.0 | 22.3 | -0.4 | -0.9 | 3.0 | 84.6 | -0.6
CC(=O)Nc1ccc2nc(CN3CCN(Cc4ccc(F)cc4)C(CCO)C3)ccc2c1 (centres undefined) | -5.4 | 2.6 | -0.4 | -17.7 | 11.1* | 102.0 | 0.3
CC(Nc1ccc(Br)cc1)C(=O)Nc1cccc(S(=O)(=O)N2CCOCC2)c1 (centres undefined) | · | · | · | -6.6 | -2.4 | · | ·
CC(C)[C@H]1C=C(C(=O)O)O[C@@H](OCc2ccc(CO)cc2)C1 | -16.5 | 17.0 | 0.1 | -3.9 | 2.4 | 97.2 | ·
COc1ccc(NS(=O)(=O)CC(C)C)c(OC)c1 | -0.3 | 16.7 | -0.5 | -12.3 | 11.3* | 103.4 | 0.2
COc1ccccc1N1CC(C(=O)Nc2ccccc2N2CCCC2)CC1=O (centres undefined) | -6.3 | 9.0 | 0.2 | 0.8 | 7.6* | 96.2 | 1.0
CC1CCC(NC(=O)c2ccc(NC(=O)CC3SC(N4CCCC4)=NC3=O)cc2)CC1 (centres undefined) | -6.9 | 28.7 | 1.4 | 5.1 | -3.7 | 95.0 | ·
Cn1nc(C(=O)N2CCc3ccccc32)c2ccccc2c1=O | 8.5 | -1.9 | -0.2 | 3.8 | -1.9 | 101.6 | ·
CCn1c(SCC(=O)NC2CCCC2)nnc1-c1c[nH]c2ccccc12 | -17.3 | 20.4 | 0.0 | 5.3 | 12.5* | 98.5 | 2.2
CCOC(=O)Cn1c(=O)c(-c2ccccc2N)nc2ccccc21 | 0.1 | 20.9 | · | 4.4 | -3.1 | 89.4 | 0.1
CC(c1ccco1)N(C(=O)C12CC3(C)CC(C)(CC(C)(C3)C1)C2)c1ccccn1 (centres undefined) | 14.0 | 24.6 | 1.4 | -4.9 | 12.7* | 108.0 | -2.9
Nc1ccc(C(=O)OCc2csc(-c3ccccc3)n2)cc1[N+](=O)[O-] | 17.8 | 15.0 | 0.2 | 6.8 | 10.0* | 90.8 | -6.6
Cc1ccc(SCc2cc(=O)n(C)[nH]2)cc1 | -6.3 | 10.9 | -0.1 | -0.4 | 3.4 | 93.8 | ·
CCC(C(=O)NC1CCCC1)n1c(-c2ccccn2)nc2ccccc21 (centres undefined) | · | · | · | 6.2 | · | · | ·
O=C(c1ccc(CS(=O)c2ccc(Br)cc2)o1)N1CCN(C2CCCCC2)CC1 (centres undefined) | · | · | · | 5.4 | 79.2* | · | 2.3
CC1(c2ccccc2)NC(=O)N(CC(=O)NNC(=O)c2ccccc2)C1=O (centres undefined) | 2.2 | -45.6 | -1.0 | 5.1 | -2.3 | 99.5 | ·
CCOC(=O)Cn1c(S(=O)(=O)Cc2ccccc2)nc2ccccc21 | 0.4 | 18.3 | 0.0 | -5.4 | -5.1 | 97.2 | -2.0
Cc1ccsc1-c1nc(CN(C)C(C2CC2)C2CC2)c(C)o1 | 12.0 | 48.7 | -0.1 | -1.4 | 18.1* | 107.0 | 0.5
CCC(C)c1ccccc1NC(=O)CN(CC)CC(=O)Nc1ccc2c(c1)OCCO2 (centres undefined) | · | · | · | -3.4 | -3.1 | 111.3 | ·
COc1ccc(S(=O)(=O)N2CCN(Cc3c[nH]c4ccccc34)CC2)cc1 | -28.7 | 1.5 | -1.2 | 12.7 | 7.8* | 96.4 | 0.8
NS(=O)(=O)c1ccc(CCNS(=O)(=O)c2ccc3c(c2)NC(=O)CO3)cc1 | -2.9 | 9.3 | -0.7 | 15.3 | 9.4* | 124.2 | 1.9
CCc1ccc(NCc2ccc(OC)c(Cn3ccnc3)c2)cc1 | 46.8 | -31.5 | 0.4 | 8.9 | 5.9 | 97.5 | ·
CCOC(=O)c1cnn(Cc2cccc(Cl)c2)c1C | 13.4 | 5.4 | -0.3 | 2.1 | 1.3 | 98.8 | ·
COc1ccc(N2CCN(C(=O)c3cc4c(s3)CCCCC4)CC2)cc1 | · | · | · | 6.2 | 2.0 | 90.0 | ·
SMILES | T cruzi repl | AI-2 QS modul | HIF act | NRP1-CendR mod | V-ATPase pH | Yeast superoxide | VATPase regulator
O=C(Cn1ncc2c1-c1ccccc1OC2)Nc1ccc(S(=O)(=O)N2CCCCC2)cc1 | · | · | · | -0.1 | 11.8* | 92.5 | -1.8
N#Cc1c(NC(=O)Cn2nc(C(F)(F)F)c3c2CCCC3)sc2c1CCC2 | 1.2 | 7.1 | -0.6 | 3.3 | 10.2* | 87.9 | 14.1
O=C(NCC1CC1)C1(C(F)(F)F)CC(CCc2ccccc2)CCCO1 (centres undefined) | 2.3 | -5.2 | 1.6 | 1.0 | 10.0* | 102.6 | -0.4
CCOC(=O)N1CCN(C(=O)c2cc3n(n2)C(C(F)(F)F)CC(c2ccc4c(c2)OCO4)N3)CC1 (centres undefined) | -6.2 | 39.5 | -0.3 | 21.8* | 7.4* | 94.4 | -23.2
Cc1ccc(NC(=O)COc2cccnc2[N+](=O)[O-])cc1S(=O)(=O)N1CCCCC1 | 3.0 | 20.8 | -0.3 | 7.1 | 56.6* | 102.9 | 3.2
COc1ccc(S(=O)(=O)N2CCC(C(=O)N3CCC(C(N)=O)CC3)CC2)cc1Cl | -3.6 | 2.0 | -0.1 | 14.5 | -2.2 | 98.3 | ·
COc1ccc2cc(OCC(=O)NNC(=O)Nc3ccc(C(C)=O)cc3)ccc2c1 | -3.8 | 9.8 | 1.9 | 7.1 | 3.8 | 111.7 | ·
CN(C)C(=O)CCc1ccc2c3c([nH]c2c1)[C@]1(CCc2ccccc2)[C@@H](C(=O)N2CCCCC2)C[C@H](CC(=O)NCc2cccc(C(F)(F)F)c2)C(=O)N1CC3 | · | · | · | 1.0 | 2.2 | 97.4 | ·
COc1ccc(CN(CCC(c2ccccc2)C2CCOC(C)(C)C2)C(C)=O)cc1 (centres undefined) | 2.5 | 9.1 | 0.1 | -9.8 | -2.3 | 105.7 | ·
CSc1ccccc1NC(=O)COc1ccc2c(c1)OCO2 | · | · | · | 13.4 | 0.3 | 97.3 | ·
O=[N+]([O-])c1ccc([C@H](O)[C@H](CO)N=Cc2ccccc2O)cc1 | -21.9 | 31.4 | 0.1 | 1.6 | -0.5 | 106.7 | ·
Cc1ccccc1Cn1c2ccccc2c2cnn(CC(=O)NCCCN3CCOCC3)c(=O)c21 | -8.5 | 8.9 | -0.4 | 0.6 | 5.6 | 96.7 | ·
Cc1ccc(COc2ccc(/C=N/O)cc2)cc1 | 5.8 | -6.0 | 2.8 | -1.3 | 0.2 | 105.4 | ·
COc1ccccc1C(CC(=O)N1CCCC1)c1ccc2c(c1)OCO2 (centres undefined) | 14.0 | 1.2 | -0.5 | 2.7 | 6.8* | 94.5 | -3.5
Cc1cccc(C)c1NC(=O)CN(C)C(=O)c1ccccc1SCC(=O)N1CCCC1 | -4.5 | -5.6 | 0.0 | 3.7 | 1.5 | 105.2 | ·
Cn1c(N)c(C(=O)c2ccc(F)cc2F)c(=O)n(C)c1=O | -12.6 | 12.4 | -1.2 | -1.9 | 8.4* | 93.4 | -0.4
CC1=C(C(=O)OCC2CCCO2)C(c2ccc(O)cc2)NC(=O)N1 (centres undefined) | -9.1 | 4.0 | -0.4 | -0.6 | 4.0 | 83.1 | ·
O=C(CN(c1ccccc1)S(=O)(=O)c1ccccc1)N/N=C/c1ccc(OC2CSC2)cc1 | 17.5 | 13.1 | 0.6 | · | · | 98.0 | ·
C#CCOCCOCCOCCNc1nc(N2CCN(C(=O)[C@H](CCC(=O)O)n3cc(CN)nn3)CC2)nc(N2CCN(C(=O)[C@H](CCCCN)n3cc([C@@H](N)CC(N)=O)nn3)CC2)n1 | · | · | · | -9.3 | 7.9* | 98.0 | -2.2
CCS(=O)c1scc(-c2ccc(Cl)cc2)c1C#N (centres undefined) | 15.2 | 18.6 | 0.6 | 0.9 | 9.0* | 104.2 | -0.3

Screens deposited in PubChem BioAssay by several laboratories.
